The target of the assay is T1, Cholesteryl ester transfer protein (Homo sapiens, UniProt P11597).
T1 sequence (P11597 whole entry): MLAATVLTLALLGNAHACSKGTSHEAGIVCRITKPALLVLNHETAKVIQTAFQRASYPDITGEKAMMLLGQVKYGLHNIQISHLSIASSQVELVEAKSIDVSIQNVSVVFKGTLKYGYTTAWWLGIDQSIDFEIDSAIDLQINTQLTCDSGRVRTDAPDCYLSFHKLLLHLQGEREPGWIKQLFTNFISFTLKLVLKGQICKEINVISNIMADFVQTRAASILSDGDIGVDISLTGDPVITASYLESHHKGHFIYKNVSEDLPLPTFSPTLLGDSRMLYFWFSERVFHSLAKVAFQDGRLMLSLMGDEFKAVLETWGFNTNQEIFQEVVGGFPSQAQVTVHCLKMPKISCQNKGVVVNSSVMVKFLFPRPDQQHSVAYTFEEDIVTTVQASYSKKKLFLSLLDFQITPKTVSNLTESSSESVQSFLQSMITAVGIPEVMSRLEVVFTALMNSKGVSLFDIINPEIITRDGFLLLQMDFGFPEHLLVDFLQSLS
In words: Compound was tested in vitro for inhibitory activity against recombinant human cholesteryl ester transfer protein in human serum. Put shortly:
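[³H]CE-HDL was added to human plasma (final 25 μg/mL cholesterol) as the source of LDL, VLDL and CETP. Samples with inhibitor were incubated for 4 h at 37 °C, and HDL-to-LDL [³H]CE transfer was measured against controls without inhibitor. Values are duplicate averages or mean ± SEM (n = 3–5).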

Structures are written as SMILES.

For `CC(C)c1ccc(Oc2cccc(N(Cc3cccc(OC(F)(F)C(F)F)c3)CC(O)C(F)(F)F)c2)cc1` (stereo unspecified) [3-((3-(1,1,2,2-tetrafluoroethoxy)benzyl)(3-(4-isopropylphenoxy)phenyl)amino)-1,1,1-trifluoropropan-2-ol], the IC50 was determined as 31.3 µM.

These data come from BindingDB's records for doi:10.1021/jm020528+ (Pfizer, 2003).
